Reference: ChEMBL document CHEMBL1123129, “Hypolipidemic activity of indan-1,3-dione derivatives in rodents” (J Med Chem, 1985)

Tests used:
[1] = target: T1, ATP-citrate synthase (Mus musculus) (UniProt Q91V92); assay: In Vivo effect for the hypolipidemic activity on ATP-Citrate Lyase in CF1 mice after 16 days of oral administration at a dose of 20 mg/kg; format: organism-based; design: dose 20 mg/kg
T1 sequence (whole entry): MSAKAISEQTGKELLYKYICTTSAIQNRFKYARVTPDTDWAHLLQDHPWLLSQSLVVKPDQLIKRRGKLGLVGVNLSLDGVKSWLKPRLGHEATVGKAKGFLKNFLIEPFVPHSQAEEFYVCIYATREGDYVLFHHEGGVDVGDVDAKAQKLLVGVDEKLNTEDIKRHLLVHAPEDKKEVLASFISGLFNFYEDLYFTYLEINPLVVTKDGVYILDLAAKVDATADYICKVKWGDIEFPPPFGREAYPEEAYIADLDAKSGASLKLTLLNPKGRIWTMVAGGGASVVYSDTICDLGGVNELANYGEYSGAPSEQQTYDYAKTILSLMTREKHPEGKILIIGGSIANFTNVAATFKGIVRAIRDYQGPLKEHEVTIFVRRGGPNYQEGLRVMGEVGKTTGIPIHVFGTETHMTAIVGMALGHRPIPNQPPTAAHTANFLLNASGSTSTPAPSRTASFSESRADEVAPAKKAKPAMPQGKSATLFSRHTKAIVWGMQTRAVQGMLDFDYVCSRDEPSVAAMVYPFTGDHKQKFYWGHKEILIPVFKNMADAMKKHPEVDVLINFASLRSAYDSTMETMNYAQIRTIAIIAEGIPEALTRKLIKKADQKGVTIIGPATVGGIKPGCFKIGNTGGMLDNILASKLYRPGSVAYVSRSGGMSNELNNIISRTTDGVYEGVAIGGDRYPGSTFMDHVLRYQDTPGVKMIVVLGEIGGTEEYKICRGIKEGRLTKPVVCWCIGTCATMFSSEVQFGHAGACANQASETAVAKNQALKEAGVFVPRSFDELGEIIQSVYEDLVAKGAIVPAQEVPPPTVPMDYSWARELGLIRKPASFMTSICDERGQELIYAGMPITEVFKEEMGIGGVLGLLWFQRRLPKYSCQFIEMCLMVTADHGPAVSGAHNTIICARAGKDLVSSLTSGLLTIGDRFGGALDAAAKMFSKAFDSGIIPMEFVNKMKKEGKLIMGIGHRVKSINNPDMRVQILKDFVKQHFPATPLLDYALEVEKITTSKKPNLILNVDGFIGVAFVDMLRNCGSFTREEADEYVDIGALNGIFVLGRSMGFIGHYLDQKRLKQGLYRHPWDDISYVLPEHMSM
Method in brief: (§1)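 CF1 male mice are dosed orally at 10–60 mg/kg per day for 16 days, with 1% CMC as the control vehicle. Liver is homogenized at 10% in 0.25 M sucrose + 0.001 M EDTA, pH 7.2. Enzymes are assayed by literature methods, with Lowry protein. Activity is given as % of control (X ± SD, N = 6), with p from Student's t test.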

[2] = target: Acetyl-coenzyme A synthetase, cytoplasmic (Mus musculus) (UniProt Q9QXG4); assay: In Vivo effect for the hypolipidemic activity on Acetyl-coenzyme A synthetase in CF1 mice after 16 days of oral administration at a dose of 20 mg/kg; format: functional, organism-based; design: dose 20 mg/kg; method in brief: as §1
Chain of Acetyl-coenzyme A synthetase, cytoplasmic (Mus musculus) (Q9QXG4 whole entry): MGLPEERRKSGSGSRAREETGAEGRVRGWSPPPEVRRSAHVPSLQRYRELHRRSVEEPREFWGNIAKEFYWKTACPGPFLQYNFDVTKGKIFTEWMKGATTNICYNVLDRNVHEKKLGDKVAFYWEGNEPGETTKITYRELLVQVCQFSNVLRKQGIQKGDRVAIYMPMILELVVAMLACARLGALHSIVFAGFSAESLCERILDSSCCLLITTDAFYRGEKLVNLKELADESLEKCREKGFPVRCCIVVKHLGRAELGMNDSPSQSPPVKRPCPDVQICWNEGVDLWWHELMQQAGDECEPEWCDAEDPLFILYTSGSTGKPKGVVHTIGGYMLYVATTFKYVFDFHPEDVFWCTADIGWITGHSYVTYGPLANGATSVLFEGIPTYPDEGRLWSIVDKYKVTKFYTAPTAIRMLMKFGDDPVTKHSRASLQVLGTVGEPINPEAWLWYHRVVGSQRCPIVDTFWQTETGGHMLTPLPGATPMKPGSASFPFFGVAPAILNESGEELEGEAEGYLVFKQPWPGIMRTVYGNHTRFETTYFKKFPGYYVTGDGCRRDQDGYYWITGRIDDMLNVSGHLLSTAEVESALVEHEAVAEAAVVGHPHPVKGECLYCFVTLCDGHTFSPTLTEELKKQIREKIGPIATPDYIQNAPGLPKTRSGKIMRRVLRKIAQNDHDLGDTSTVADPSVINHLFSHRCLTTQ

[3] = system: Rattus norvegicus; assay: Compound was evaluated for the hypolipidemic activity at 20 mg/kg per day orally for 14 days on neutral lipids content in rat HDL; format: functional; conditions: route oral
Method in brief: (§2)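 Male Sprague–Dawley rats (~300 g) were dosed orally each day. Blood was drawn from the abdominal vein. Lipoprotein fractions (chylomicron, VLDL, LDL, HDL) were separated by the Hatch–Lees and Havel methods. Each fraction was assayed for cholesterol, triglyceride (enzymatic kit), neutral lipids, phospholipids and Lowry protein. Values are % of 1% CMC vehicle control, N = 6.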

[4] = system: Rattus norvegicus; assay: Compound was evaluated for the hypolipidemic activity at 20 mg/kg per day orally for 14 days on phospholipids content in rat LDL; format: functional; conditions: route oral; method in brief: as §2
[5] = target: T2, Sterol O-acyltransferase 1 (Mus musculus) (UniProt Q61263); assay: In Vivo effect for the hypolipidemic activity on Acyl-COA cholesterol acyltransferase in CF1 mice after 16 days of oral administration at a dose of 20 mg/kg; format: functional, organism-based; design: dose 20 mg/kg; method in brief: as §1
T2 sequence (whole entry): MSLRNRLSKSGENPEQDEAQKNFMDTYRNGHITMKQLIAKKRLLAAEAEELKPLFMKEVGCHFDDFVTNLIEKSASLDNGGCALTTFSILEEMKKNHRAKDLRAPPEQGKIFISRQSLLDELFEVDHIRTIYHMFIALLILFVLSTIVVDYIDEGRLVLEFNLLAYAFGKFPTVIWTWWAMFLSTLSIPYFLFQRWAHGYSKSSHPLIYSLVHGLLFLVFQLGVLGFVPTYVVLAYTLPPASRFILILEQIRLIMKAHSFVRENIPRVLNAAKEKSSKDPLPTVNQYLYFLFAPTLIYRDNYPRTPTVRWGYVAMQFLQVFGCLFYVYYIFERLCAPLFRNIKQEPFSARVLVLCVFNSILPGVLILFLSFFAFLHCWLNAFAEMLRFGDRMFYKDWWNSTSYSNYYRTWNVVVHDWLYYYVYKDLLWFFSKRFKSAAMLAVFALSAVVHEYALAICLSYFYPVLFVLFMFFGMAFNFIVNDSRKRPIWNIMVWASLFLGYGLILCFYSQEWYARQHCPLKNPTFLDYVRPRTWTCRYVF

[6] = system: Mus musculus; assay: Compound was evaluated for the hypolipidemic activity in CF1 male mice at a dose of 40 mg/kg orally for Serum cholesterol at 16th day; format: functional; conditions: route oral
Method in brief: (§3)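 CF1 male mice received the agent orally in 1% CMC at 10–60 mg/kg per day. Tail-vein blood was taken on days 9 and 16. Serum cholesterol was measured by modified Liebermann–Burchard on duplicate 25-µL samples, and serum triglyceride on day 16 in duplicate 50-µL samples. Values are % of vehicle control, mean ± SD, N = 6; Student's t test.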

[7] = target: T1, ATP-citrate synthase (Mus musculus); assay: In Vivo effect for the hypolipidemic activity on ATP-Citrate Lyase in CF1 mice after 16 days administered orally at a dose of 60 mg/kg; format: organism-based; design: dose 60 mg/kg; method in brief: as §1
[8] = system: Mus musculus; assay: Compound was evaluated for the hypolipidemic activity in CF1 male mice at a dose of 10 mg/kg orally for Serum cholesterol at 16th day; format: functional; conditions: route oral; method in brief: as §3
[9] = system: Rattus norvegicus; assay: Compound was evaluated for the hypolipidemic activity at 20 mg/kg per day orally for 14 days on triglycerides content in rat small intestine.; format: functional; conditions: route oral
Method in brief: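 Male Sprague–Dawley rats were dosed orally for 14 days. Liver, small intestine and a 24-h fecal collection were lipid-extracted. Extracts were assayed for cholesterol (modified Liebermann–Burchard), triglyceride (enzymatic kit), neutral lipids, phospholipids and protein. Values are % of 1% CMC vehicle control, mean ± SD, N = 6.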

[10] = system: Rattus norvegicus; assay: Compound was evaluated for the hypolipidemic activity at 20 mg/kg per day orally for 14 days on phospholipids content in rat HDL; format: functional; conditions: route oral; method in brief: as §2
[11] = system: Rattus norvegicus; assay: Compound was evaluated for the hypolipidemic activity in Sprague-Dawley rats at a dose of 20 mg/kg orally for Serum triglyceride at 9th day; format: functional; conditions: route oral
Method in brief: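 Sprague–Dawley male rats (~350 g) received 20 mg/kg per day orally, with 1% CMC as the vehicle control; N = 6. Tail-vein blood was taken between 8:00 and 9:30 a.m. on days 9 and 16 and spun for 3 min to obtain serum. Cholesterol was measured by a modified Liebermann–Burchard reaction and triglyceride by kit. Values are % control ± SD; significance by Student's t test.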

Control [1]: 43%
Control [2]: 72%
Control [5]: 48%
Control [7]: 93%
Compound: COc1ccc(C2C(=O)c3ccccc3C2=O)cc1 [ANISINDIONE]
Control [3]: 113%
Control [4]: 204%
Control [6]: 48%
Control [8]: 63%
Control [9]: 89%
Control [10]: 87%
Control [11]: 73%
